Columns and labels:
Format in all cases: ADME, organism-based
Settings in all cases: in vivo, 0.5 h; call rule not given here
Mus musculus [1] = assay: Biodistribution in LPS treated BALB/c mouse anti-collagen antibody-induced arthritis model arthritic joints at 9 to 12 MBq, iv after 30 mins by PET analysis
Summary of the method: (§1)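 Male BALB/c mice, 6–7 wk. Arthritis induced with an iv anti-type II collagen mAb cocktail (1.5 mg), then ip LPS (30 μg) on day 3; mice used 4 days after LPS with a score of 3 in each limb. Enantiomer given as an iv bolus (<0.18 nmol, in saline). Dynamic PET for 30 min under isoflurane. VOIs drawn on ankles and heart; SUV time-activity curves. Each mouse received both isomers 5 h apart.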

Mus musculus [2] = assay: Biodistribution in LPS treated BALB/c mouse anti-collagen antibody-induced arthritis model ankle of hindlimb at 9 to 12 MBq, iv after 30 mins by PET analysis relative to normal mouse; summary of the method: as §1
Heart = assay: Biodistribution in LPS treated BALB/c mouse anti-collagen antibody-induced arthritis model heart at 9 to 12 MBq, iv after 30 mins by PET analysis; summary of the method: as §1
Mus musculus [3] = assay: Biodistribution in mouse cerebrum at 9 to 12 MBq, iv after 30 mins by PET analysis
Summary of the method: (§2)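 Normal male BALB/c mice, 6–7 wk, under isoflurane with a heating pad. Each enantiomer given as a 0.2 mL iv bolus (<0.18 nmol) diluted in saline. PET acquired for 30 min in 13 frames and reconstructed by FBP without attenuation correction. Regional radioactivity taken from VOI analysis of time-activity curves.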

Liver = assay: Biodistribution in mouse liver at 9 to 12 MBq, iv after 30 mins by PET analysis; summary of the method: as §2
Kidney = assay: Biodistribution in mouse kidney at 9 to 12 MBq, iv after 30 mins by PET analysis; summary of the method: as §2
Urinary bladder = assay: Biodistribution in mouse bladder at 9 to 12 MBq, iv after 30 mins by PET analysis; summary of the method: as §2
Plasma [4] = assay: Drug level in mouse plasma assessed as fraction of metabolites level at 70 to 125 MBq, iv after 30 mins by HPLC analysis
Summary of the method: (§3)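 Normal mice, 20–25 g, n = 3 per isomer; iv dose <0.43 nmol. Decapitated at 30 min. Heparinized blood centrifuged to plasma; plasma radioactivity counted in a dose calibrator as % dose/mL. Plasma deproteinized with 2 volumes of ethanol and filtered, then run on chiral reversed-phase OJ-RH HPLC with radiodetection. Peaks identified by co-injected unlabeled ibuprofen; fractions decay- and baseline-corrected; mean ± SD.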

Plasma [5] = assay: Drug level in mouse plasma assessed as (R)-[11C]-ibuprofen level at 70 to 125 MBq, iv after 30 mins by HPLC analysis; summary of the method: as §3
Plasma [6] = assay: Drug level in mouse plasma assessed as (S)-[11C]-ibuprofen level at 70 to 125 MBq, iv after 30 mins by HPLC analysis; summary of the method: as §3
Plasma [7] = assay: Drug level in mouse plasma assessed as [11C]-ibuprofen level at 70 to 125 MBq, iv after 30 mins by HPLC analysis; summary of the method: as §3
Plasma [8] = assay: Drug level in mouse plasma at 70 to 125 MBq, iv after 30 mins by HPLC analysis; summary of the method: as §3
Plasma [9] = assay: Drug level in mouse plasma assessed as radioactivity of [11C]-ibuprofen at 70 to 125 MBq, iv after 30 mins by HPLC analysis; summary of the method: as §3

| Structure (SMILES) | Drug uptake (Mus musculus [1]) | fold change (FC) (Mus musculus [2]) | Drug uptake (Heart) | Drug uptake (Mus musculus [3]) | Drug uptake (Liver) | Drug uptake (Kidney) | Drug uptake (Urinary bladder) | Drug uptake (Plasma [4]) | Drug uptake (Plasma [5]) | Drug uptake (Plasma [6]) | Drug uptake (Plasma [7]) | Drug uptake (Plasma [8]) | Drug uptake (Plasma [9]) |
| --- | --- | --- | --- | --- | --- | --- | --- | --- | --- | --- | --- | --- | --- |
| CC(C)Cc1ccc([C@@H]([11CH3])C(=O)O)cc1 | Active | > 2 | Not Active | Active | Active | Active | Active | 25% | 23% | 52% | 75% | 8.3 %ID/ml | 5.9 %ID/ml |
| CC(C)Cc1ccc([C@H]([11CH3])C(=O)O)cc1 | Active | > 2 | Not Active | Active | Active | Active | Active | 34% | 0.78% | 65% | 66% | 8.9 %ID/ml | 6.2 %ID/ml |
